# Screening data: PubChem BioAssay, The Scripps Research Institute Molecular Screening Center
# TAAR1 agonist: human TAAR1 agonists, primary screen, Fluo-8 calcium fluorescence, CHO RD-HGA16 cells. Trace amine-associated receptor 1 (Homo sapiens), Q96RJ0. AID 624467, 2012. actives 0.99% (n = 360,000). activation, % at 3 µM. vehicle wells 0%, saturating PEA agonist 100%;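 active = activation above the mean activation of all test compounds in the run plus 3 SD, cut at about 38% in these data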
# Target sequence (Q96RJ0 whole entry, looked up): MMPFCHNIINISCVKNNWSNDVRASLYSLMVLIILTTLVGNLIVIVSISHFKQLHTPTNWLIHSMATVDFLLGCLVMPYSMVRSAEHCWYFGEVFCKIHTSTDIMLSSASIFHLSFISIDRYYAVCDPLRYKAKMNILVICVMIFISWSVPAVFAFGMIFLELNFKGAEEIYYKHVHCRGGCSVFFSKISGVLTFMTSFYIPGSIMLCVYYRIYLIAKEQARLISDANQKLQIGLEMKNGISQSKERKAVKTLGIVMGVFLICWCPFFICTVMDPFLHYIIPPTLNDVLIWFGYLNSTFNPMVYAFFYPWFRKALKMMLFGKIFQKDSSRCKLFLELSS
#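 Benchmarks: low control DMSO, high control PEA (EC100); System: CHO RD-HGA16 cells carrying human TAAR1 plus Gα16; Detection: Fluo-8 fluorescence, 5 s baseline then 140 s kinetic read; Schedule: 17-24 h plating, Fluo-8 75 min 37 °C, 30 min RT; Read-out basis: % activation from peak over basal fluorescence ratio, DMSO-to-PEA scaled.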
# OXTR agonist: human OXTR agonists, primary screen, fluorescence, CHO-OTR cells, Fluo-8 calcium; Fluo-8 calcium fluorescence; normalized: DMSO 0%, oxytocin 100%; activation, % at 3 µM; actives 0.32% (n = 320,000); AID 2435, 2010;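 active = activation above the mean of all tested compounds plus 3 SD, cutoff set per screening run, cut at about 20% in these data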;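 also: peak over basal fluorescence ratio from a 100 s FLIPR kinetic read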
# TAAR1 antag: human TAAR1 antagonists, primary screen, Fluo-8 calcium fluorescence, CHO RD-HGA16 cells; inhibition, % at 3 µM; antagonist; actives 1.5% (n = 360,000); Trace amine-associated receptor 1 (Homo sapiens), Q96RJ0;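 active = inhibition above a per-plate cutoff, the mean inhibition of test compounds on that plate plus 3 SD, cut at about 49% in these data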;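 also: 0% = DMSO plus EC80 beta-PEA response and 100% = DMSO alone without agonist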
#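 Test system: RD-HGA16 CHO cells with stable hTAAR1 and Gα16 / Probe or stimulus: EC80 β-phenethylamine stimulus / Times: seeding 17-24 h prior, 75-min 37 °C, 30-min RT dye loading / Detection: Fluo-8 calcium-sensitive fluorescence / Read-out basis: % inhibition scaled between DMSO and EC80 PEA controls / Repeats: singlicate, one well per test compound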
# OXTR potentiator: human OXTR potentiators, primary screen, fluorescence, CHO-OTR cells, Fluo-8 calcium | Oxytocin receptor (Homo sapiens), P30559 | Fluo-8 calcium fluorescence, potentiator mode; 0% = oxytocin EC15, 100% = EC100 | activation, % at 3 µM | actives 0.061% (n = 320,000);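 active = activation above that plate's cutoff, the mean activation of tested compounds plus 3 SD, cut at about 6.6% in these data, passing the limit was not always enough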;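 also: 100% uses oxytocin at 75 nM as the full agonist control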
#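 Material: human OTR in CHO cells. Compound: 3.0 µM, one dose. Timing: compound 6 min at room temperature before oxytocin, 100 s read. Evaluation: % activation of max/min ratio relative to oxytocin controls. Replication: single well per compound, singlicate. Signal: Fluo-8 calcium dye fluorescence.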
# V1aR counter: agonists of human V1a receptor, primary screen, counter-screen for OXTR agonist project, fluorescence, CHO-V1R cells. Fluo-8 calcium fluorescence, agonist mode; 0% DMSO, 100% 3 nM vasopressin. actives 0.25% (n = 320,000). activation, % at 3 µM;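 active = activation above the mean activation of all tested compounds plus 3 SD, per screening run, cut at about 20% in these data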;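 also: signal is peak over basal fluorescence ratio across a 100 second FLIPR read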
# TAAR1 nonsel count: nonselective antagonists in TAAR1 counter-screen cells, counter-screen for hTAAR1 antagonist project, cell-based, fluorescence, calcium. shares compounds with TAAR1 antag. counterscreen cell line, antagonist mode. inhibition, % at 3 µM. actives 77% (n = 2,400). AID 651780, 2012; in the data active = inhibition above about 22%;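 also: CHO-Ga16 host cells stimulated with ATP at an EC80 level; 0% = agonist EC80 plus vehicle and 100% = vehicle without agonist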
# TAAR1 ant conf: human TAAR1 antagonists, retest of hits, confirmation, cell-based, fluorescence; shares compounds with TAAR1 antag; TAAR1-expressing cells, fluorescence antagonist read-out; inhibition, % at 3 µM; actives 40% (n = 2,400); AID 651785, 2012; in the data active = inhibition above about 49%;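 also: CHO-Ga16 host cells challenged with agonist PEA near its EC80; 0% = agonist at EC80 plus vehicle and 100% = vehicle with no agonist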
# Ga16 ag counter: calcium activation in Ga16-expressing cells, counter-screen for TAAR1 antagonist project, cell-based, fluorescence; shares compounds with TAAR1 antag; agonist counterscreen; activation, % at 3 µM; actives 18% (n = 2,400); in the data active = activation above about 12%;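 also: 0% = vehicle wells and 100% = saturating stimulus response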
# TAAR1 ag counter: TAAR1 activation by candidate antagonists – cell-based, fluorescence, counter-screen for TAAR1 antagonist project; shares compounds with TAAR1 antag; hTAAR1 cell line, agonist mode; activation, % at 3 µM; actives 2% (n = 2,400); in the data active = activation above about 37%;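 also: CHO cells stably expressing TAAR1 with calcium dye readout; 0% = DMSO vehicle and 100% = full agonist response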
# * marks the source's active call; other numbers are inactive results; . = no result given. Most compounds without a hit are left out; they make up all but 2.3% or so of the library.
SMILES,TAAR1 agonist,OXTR agonist,TAAR1 antag,OXTR potentiator,V1aR counter,TAAR1 nonsel count,TAAR1 ant conf,Ga16 ag counter,TAAR1 ag counter
CCCCCCCCN1C(=O)[C@@H](CC(=O)NCc2ccc(OC)c(OC)c2)C[C@@]2(C(=O)OC)C1=C[C@H](C1CCCC1)O[C@@H]2C,-0.5,.,-21.2,.,.,.,.,.,.
COc1ccc(C(=O)N=c2sc3ccccc3n2C)cc1OC,1.4,-0.4,-1.4,-6.5,0.5,.,.,.,.
CCOc1ccccc1NC(=O)c1cc(-c2cc(OC)c(OC)c(OC)c2)nc2ccccc12,5.8,-0.6,59.3*,-6.4,1.2,28.9*,50.6*,4.3,2.0
CC(C)CC(NC(=O)C(CC(C)C)NC(=O)OC(C)(C)C)C(=O)O (stereo not given),12.2,-0.8,-6.4,-10.2,0.7,.,.,.,.
COc1ccc(C2=NOC(Cn3nc(-c4ccccc4)cc3C(=O)NCc3ccc(C)cc3)C2)cc1 (stereo not given),3.6,1.7,24.2,-5.7,2.5,.,.,.,.
Cc1ccc(C(C)C)c(OCCNC(=O)c2ccccc2O)c1,2.0,-2.1,57.9*,-17.5,3.3,17.1,40.0,3.2,2.6
Cc1noc(NS(=O)(=O)c2ccc(NC(=O)c3cccc(S(=O)(=O)Nc4ccccc4F)c3)cc2)c1C,-2.6,1.2,100.3*,3.0,1.1,2.5,0.6,4.0,3.0
COc1cc2c(-c3ccccc3)c(C)oc2cc1/C=N/NC(N)=S,-3.6,-1.1,103.5*,-11.3,-0.1,17.1,9.7,5.5,13.7
Cc1sc2ncnc(SCC(=O)NCC3CCCO3)c2c1C (stereo not given),4.0,0.6,23.1,2.6,0.6,.,.,.,.
CC(C)(C)N1C(=O)c2ccc(C(=O)Nc3ccc(O)cc3)cc2C1=O,12.3,0.2,63.3*,-7.0,0.7,23.6*,25.7,6.6,6.0
CCN(CC)c1ccc(NC(=O)CSC(=O)c2ccccc2)cc1,-2.8,-0.2,-25.5,2.1,-0.2,.,.,.,.
CC(C)=N/N=C1/NC(=O)C(c2ccccc2)S1 (stereo not given),33.6,.,54.9*,.,.,7.0,0.4,6.6,7.8
Cc1ccc(S(=O)(=O)N2[C@@H](c3ccc(Br)cc3)C(C(=O)O)=CC[C@H]2c2ccc(Cl)cc2)cc1,3.7,0.0,67.8*,-7.5,0.7,17.9,51.4*,2.5,3.6
COCCN(C(=O)c1c(C)noc1C)c1c(N)n(CC(C)C)c(=O)[nH]c1=O,-1.3,1.7,6.5,3.4,0.0,.,.,.,.
C=CCn1c(CSCc2ccc(Cl)cc2)nnc1SCC(=O)NCc1ccccc1,18.0,-0.1,43.9,-21.6,3.9,.,.,.,.
Cc1cccc(COC[C@H](CC(C)C)N2CCN(C(=O)c3ccc(C(C)(C)C)cc3)CCC2=O)c1,3.2,.,63.0*,.,.,29.8*,51.9*,4.4,10.2
CCC1CN(C(=O)N2CCC(C(=O)NCc3ccccc3OC)CC2)c2ccccc2O1 (stereo not given),13.8,5.8,36.1,-9.9,6.7,.,.,.,.
O=C(c1ccccc1)N1CCN(c2ncccn2)CC1,1.9,-0.8,-25.9,-10.4,0.7,.,.,.,.
CCOc1ccc(C(=O)Nc2ccc(N3CCN(C)CC3)cc2)cc1[N+](=O)[O-],30.6,0.9,33.1,-17.4,1.3,.,.,.,.
